Data set [1] relates to Escherichia coli.
Data set [2] has as its system Escherichia coli. Put plainly: Estimated rate of [3H]DHS uptake in Escherichia coli K12 (ATCC 25868). The class given is functional. More on the design: unit not given here. In short, it runs like this: (§1)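 Cultures in tryptone-peptone broth at 37 °C with shaking, grown from OD600 ~0.05 to 0.20, then preexposed to antibiotic for 20 min at 37 °C. Cells pelleted, resuspended in equal volume fresh broth, pulsed 5.0 min at 37 °C with [3H]DHS (1.0 µCi/mL, 3.8 Ci/mmol). Samples filtered, washed with 0.1 M LiCl, scintillation counted. C50 = half-maximal rate estimated from dose-response curves.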

A short description of data set [3]: (§2) Lethal dose required to kill 90% of the Escherichia coli K12 (ATCC 25868) cell population. The class given is functional. In outline: (§3)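 E. coli K12 in tryptone-peptone broth at 37 °C, OD600 0.20, exposed 20 min at 37 °C to antibiotic; pellets resuspended to OD600 0.10–0.15 in TPB, serially diluted, plated on tryptone-peptone agar, colonies counted after overnight at 37 °C. Value is the concentration killing 90% of the population.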

Data set [4] is described as follows: Percent killing of the total Escherichia coli K12 (ATCC 25868)cells at the C50 concentration was determined. The class given is functional.
In data set [5] the test system is Escherichia coli. Put plainly: Estimated rate of [3H]DHS (Dihydrostreptomycin) uptake in Escherichia coli K12 (ATCC 25868) [pmol/min (optical density unit)E-1] at the C50 was determined;OD means optical density. The class given is functional. In outline: as §1
Data set [6] in a line: (§4) Percent killing of the total Escherichia coli K12 (ATCC 25868) cells at the C50 concentration was determined. Type of data set: ADME.
Data set [7] in a line: as §2. Type of data set: ADME. In outline:
as §3

Data set [8] is described as follows: as §4. Type of data set: functional.
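Wherever C50 is given: escherichia coli cells, read-out is the rate of enhanced [3H]DHS uptake, C50 being the level that yields half of the maximal rate.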

In the case of `CN[C@@H]1[C@H](O[C@H]2[C@H](O[C@H]3[C@H](O)[C@@H](O)[C@H](N=C(N)N)[C@@H](O)[C@@H]3N=C(N)N)O[C@@H](C)[C@]2(O)C=O)O[C@@H](CO)[C@H](O)[C@H]1O` [STREPTOMYCIN], the C50 in the data set on Escherichia coli [1] came out at 0.34 µM. For the same molecule, the Uptake at C50 with Escherichia coli [2] was 5.8. The molecule further gave an LD90 in data set [3] of 0.36 µM. For the same molecule, the “Kill at C50” value in data set [4] is 88%.
As to `CN[C@@H]1[C@@H](O[C@H]2O[C@H](CO)[C@@H](N)[C@H](O)[C@H]2O)OC2C[C@@H](N)[C@@H](O[C@H]3[C@H](O)[C@@H](O)[C@H](N)C[C@@H]3N)OC2[C@@H]1O` (stereo not given in full) [APRAMYCIN], the Uptake at C50 with Escherichia coli [5] was 4. Moreover, the C50 in the data set with Escherichia coli [1] was found to be 0.87 µM. Besides, the “Kill at C50” value in data set [6] was determined as 95%. The molecule further showed an LD90 in data set [7] of 0.67 µM.
Consider `NCC[C@H](O)C(=O)N[C@@H]1C[C@H](N)[C@@H](O[C@H]2O[C@H](CN)[C@@H](O)[C@H](O)[C@H]2O)[C@H](O)[C@H]1O[C@H]1O[C@H](CO)[C@@H](O)[C@H](N)[C@H]1O` (stereo in doubt) [AMIKACIN], for which the “Kill at C50” value in data set [8] was 76%. This molecule also gave an LD90 in data set [3] of 0.32 µM.

(Values after ChEMBL document CHEMBL1123673, “Comparison of aminoglycoside antibiotics with respect to uptake and lethal activity in Escherichia coli” (J Med Chem, 1987).)
